Where two headings read alike, the source gives them in different places.
Assays:
J774 macrophages [1] = assay: release of lactate dehydrogenase; format: cell-based, mouse; conditions: 24 h incubation, telavancin 90 mg/L, vancomycin 50 mg/L, oritavancin 25 mg/L (human Cmax), controls 5.0 ± 0.2%, n = 3
How it was run: (§1)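 LDH release into the culture medium was measured after exposure to the test compound to assess pericellular membrane integrity. J774 macrophages were grown in RPMI 1640 and rat embryo fibroblasts in Dulbecco's modified Eagle's medium, both with 10% fetal calf serum.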

rat embryo fibroblasts [2] = assay: total phospholipid and cholesterol content, fibroblasts; format: cell-based; conditions: 72 h, telavancin 90 mg/L, vancomycin 50 mg/L, oritavancin 25 mg/L, n = 6–8; for total cholesterol content: control 130 ± 16 nmol/mg of protein; for total phospholipid content: control 295 ± 8 nmol/mg of protein
J774 macrophages [3] = conditions: cited from earlier work; for accumulation level in macrophages: recorded previously in the same conditions (macrophages, 24 h)
[4] = cited from earlier work
J774 mouse macrophages = assay: total phospholipid and cholesterol content, macrophages; format: cell-based; conditions: 24 h, telavancin 90 mg/L, vancomycin 50 mg/L, oritavancin 25 mg/L, n = 6–8; for total cholesterol content: control 72 ± 3 nmol/mg of protein; for total phospholipid content: control 204 ± 10 nmol/mg of protein
rat embryo fibroblasts [5] = assay: release of lactate dehydrogenase; format: cell-based; conditions: 72 h incubation, telavancin 90 mg/L, vancomycin 50 mg/L, oritavancin 25 mg/L (human Cmax), controls 13.4 ± 3.7%, n = 3
How it was run: as §1

J774 macrophages [6] = assay: electron microscopy with morphometric analysis of lysosomal changes, macrophages; format: cell-based, mouse; conditions: 24 h
rat embryo fibroblasts [7] = assay: electron microscopy with morphometric analysis of lysosomal changes, fibroblasts; format: cell-based; conditions: 72 h
J774 macrophages [8] = assay: cellular uptake, accumulation and efflux; format: in vitro ADME, mouse
rat embryo fibroblasts [9] = assay: cellular uptake; format: in vitro ADME; conditions: stated for both cell types
J774 macrophages [10] = assay: subcellular distribution by cell fractionation and isopycnic centrifugation; format: in vitro ADME, mouse; conditions: 24 h, 90 mg/L
How it was run: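 J774 macrophages were exposed 24 h at 37°C to 90 mg/L labelled test compound in 10% serum medium. They were then scraped into 0.25 M sucrose/1 mM EGTA/3 mM imidazole pH 7.4 and homogenised. Low-speed spin gave unbroken cells/nuclei; high-speed spin split granules/membranes from supernatant. The granule fraction was run on an isopycnic sucrose gradient, with densities standardised 1.08–1.21. Radioactivity, protein and marker enzymes were measured, expressed as % recovered per fraction.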

| release of lactate dehydrogenase (J774 macrophages [1]) | total cholesterol content (rat embryo fibroblasts [2]) | total cholesterol content (J774 mouse macrophages) | release of lactate dehydrogenase (rat embryo fibroblasts [5]) | Compound | total phospholipid content (rat embryo fibroblasts [2]) | accumulation level in macrophages (J774 macrophages [3]) | human Cmax [4] | total phospholipid content (J774 mouse macrophages) | also measured |
| --- | --- | --- | --- | --- | --- | --- | --- | --- | --- |
| 5.0 ± 1.5% | slight but not significant increase | slight but not significant increase | 17.1 ± 1.3% | CN[C@H](CC(C)C)C(=O)N[C@H]1C(=O)N[C@@H](CC(N)=O)C(=O)N[C@H]2C(=O)N[C@H]3C(=O)N[C@H](C(=O)N[C@H](C(=O)O)c4cc(O)cc(O)c4-c4cc3ccc4O)[C@H](O)c3ccc(c(Cl)c3)Oc3cc2cc(c3O[C@@H]2O[C@H](CO)[C@@H](O)[C@H](O)[C@H]2O[C@H]2C[C@](C)(N)[C@H](O)[C@H](C)O2)Oc2ccc(cc2Cl)[C@H]1O [vancomycin, Vancomycin] | Neither telavancin nor vancomycin caused detectable increase | ~8 fold | 50 µg/mL | Neither telavancin nor vancomycin caused detectable increase | – |
| 4.9 ± 1.0% | slight but not significant increase | slight but not significant increase | 16.9 ± 2.5% | Telavancin | Neither telavancin nor vancomycin caused detectable increase | – | 90 µg/mL | Neither telavancin nor vancomycin caused detectable increase | ultrastructural alterations (electron microscopy) (J774 macrophages [6]; J774 macrophages, 90 mg/L): enlargement of lysosomes that were filled with a pleiotropic material; morphometric changes compared with vancomycin (J774 macrophages [6]; macrophages, 25 mg/L telavancin vs 50 mg/L vancomycin): changes similar to those seen with 50 mg/L vancomycin; morphometric alterations compared with oritavancin (J774 macrophages [6]; macrophages, 90 mg/L telavancin vs 20 mg/L oritavancin): considerably milder than in cells incubated with 20 mg/L oritavancin; ultrastructural alterations (electron microscopy) (rat embryo fibroblasts [7]; 90 mg/L): enlargement of lysosomes that were filled with a pleiotropic material; morphometric alterations compared with oritavancin (rat embryo fibroblasts [7]; 90 mg/L telavancin vs 20 mg/L oritavancin): considerably milder than in cells incubated with 20 mg/L oritavancin; morphometric changes compared with vancomycin (rat embryo fibroblasts [7]; 90 mg/L telavancin vs 50 mg/L vancomycin): changes similar to those seen with 50 mg/L vancomycin; accumulation level in macrophages (J774 macrophages [8]; 24 h): ~45 fold; apparent rate of efflux relative to influx (fold lower) (J774 macrophages [8]; initial uptake 12 h at 90 mg/L, then drug-free medium for 24 h): ~5.7 fold; uptake rate without serum relative to with serum (fold faster) (J774 macrophages [8]; medium not supplemented with calf serum, 5 h, 10–90 mg/L, data not shown): ~ 1.7 fold; clearance rate (abstract) (J774 macrophages [8]; stated for both cell types): ~10 mL/g of protein/h; clearance rate (abstract) (rat embryo fibroblasts [9]): ~10 mL/g of protein/h; half-life ([4]; serum, once-daily administration): 7.5 h; cellular concentration in human alveolar macrophages ([4]; within 8–24 h after systemic administration of therapeutic doses): ~ 50 mg/L; cell-associated drug recovered in supernatant fraction (J774 macrophages [10]; N-acetyl-β-glucosaminidase 6%): 10%; cell-associated drug recovered in unbroken cells/nuclei fraction (J774 macrophages [10]; N-acetyl-β-glucosaminidase 27%): 35%; cell-associated drug recovered in granules/membranes fraction (J774 macrophages [10]; N-acetyl-β-glucosaminidase 67%): 55% |

| Compound | release of lactate dehydrogenase (J774 macrophages [1]) | total cholesterol content (rat embryo fibroblasts [2]) | total cholesterol content (J774 mouse macrophages) | release of lactate dehydrogenase (rat embryo fibroblasts [5]) | total phospholipid content (rat embryo fibroblasts [2]) | accumulation level in macrophages (J774 macrophages [3]) | human Cmax [4] | total phospholipid content (J774 mouse macrophages) | also measured |
| --- | --- | --- | --- | --- | --- | --- | --- | --- | --- |
| Oritavancin | 15.5 ± 1.5% | marked, statistically significant increase | marked, statistically significant increase | 18.2 ± 3.0% | significant increases | ~370 fold | 25 µg/mL | significant increases | initial uptake clearance rate (J774 macrophages [3]; J774 macrophages): ~150 µL/mg of protein/h |
